Experimental data as given in ChEMBL document CHEMBL1121392, “Synthesis and antiarrhythmic properties of some 5-benzamido-2-methyl-trans-decahydroisoquinolines” (J Med Chem, 1980).

Assays:
[1] = Ratio of lethal dose to that of effective dose in mice; assay type: ADME, organism-based; settings: mouse, in vivo
[2] = Compound was evaluated for acute toxicity (24 h) in female roswell park white mice given intraperitoneally; assay type: organism-based; settings: mouse, in vivo, ip
Summary of the method: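 Female Roswell Park (ICR) mice, about 15–25 g, dosed intraperitoneally in groups of at least ten. At least three dose levels were spaced logarithmically at intervals of 0.1 or less. Deaths were scored at 24 h.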

Mus musculus = species on record: Mus musculus; experiment: Antiarrhythmic potency in female roswell park white mice using chloroform-induced ventricular fibrillation assay; assay type: functional; settings: Heart

Structure (SMILES)	therapeutic index (LD50/ED50) [1]	LD50 at 24 h [2] [µmol/kg]	ED50 (Mus musculus) [µmol/kg]
COc1ccc(C(=O)NC2CCCC3CN(C)CCC32)cc1 (stereo not given)	10.4	1140	109
CN1CCC2C(CCCC2NC(=O)c2ccc(F)cc2)C1 (stereo not given)	9	992	110
COc1cc(C(=O)NC2CCCC3CN(C)CCC32)cc(OC)c1OC (stereo not given)	24	610	25
CN1CCC2C(CCCC2NC(=O)c2ccc(Cl)cc2)C1 (stereo not given)	19	929	49
C=C[C@H]1CN2CC[C@H]1C[C@@H]2[C@@H](O)c1ccnc2ccc(OC)cc12 [QUINIDINE]	–	524	122
Cc1ccc(C(=O)NC2CCCC3CN(C)CCC32)cc1 (stereo not given)	7.3	803	110
CN1CCC2C(CCCC2NC(=O)c2cccc(Cl)c2)C1 (stereo not given)	8.36	613	73
CN1CCC2C(CCCC2NC(=O)c2ccc(Cl)cc2Cl)C1 (stereo not given)	7.1	624	88
CN1CCC2C(CCCC2NC(=O)c2ccc(Cl)c(Cl)c2)C1 (stereo not given)	19.6	630	32
CN1CCC2C(CCCC2NC(=O)c2ccc(C(F)(F)F)cc2)C1 (stereo not given)	13.6	661	48
CN1CCC2C(CCCC2NC(=O)c2ccccc2)C1 (stereo not given)	8.58	866	101
CN1CCC2C(CCCC2NC(=O)c2ccc([N+](=O)[O-])cc2)C1 (stereo not given)	11.7	1100	95
